Results published in ChEMBL document CHEMBL1157324, “Lophocladines, bioactive alkaloids from the red alga Lophocladia sp” (J Nat Prod, 2006).
Calls of active or inactive are those of the source. The rule behind the calls is not given here.

How the values were obtained:
[1] = system: NCI-H460; assay: Cytotoxicity against human NCI-H460 cells at 45 uM after 48 hrs by MTT assay; format: functional, cell-based
Summary of the method: (§1)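 Cells grown in RPMI-1640 with L-glutamine, 1 mM pyruvate, penicillin/streptomycin, 0.2% bicarbonate and 10% FBS, seeded at 6000 cells/well. After 24 h, compound in DMSO diluted into serum-free medium was added (DMSO under 1% final), as a single screening concentration or a dilution series. Viability by MTT reduction after 48 h.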

[2] = Displacement of radiolabeled MK801 from NMDA receptor at 10 uM
Summary of the method: (§2)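 Receptor screen run by the NIMH Psychoactive Drug Screening Program. Each compound at 10 μM incubated with the relevant receptor preparation; percent inhibition of radioligand binding determined.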

[3] = system: MDA-MB-435; assay: Cytotoxicity against human MDA-MB-435 cells at 450 uM after 48 hrs by SRB assay; format: functional, cell-based
Summary of the method: (§3)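 MDA-MB-435 cells grown in IMEM with 10% FBS, attached 24 h in 96-well plates, then exposed 48 h to compound or EtOH vehicle. Fixed with 10% TCA at 4 °C for 1 h, stained with 0.4% SRB for 30 min, washed with 1% HOAc, solubilised in 10 mM Tris. Absorbance read at 560 nm. IC50 taken from linear portion of log dose-response curves.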

[4] = biological target: Delta-type opioid receptor (Homo sapiens) (UniProt P41143); assay: Displacement of [3H][D-Ala2,D-Leu5]enkephalin from human cloned delta opioid receptor at 10 uM; summary of the method: as §2
Delta-type opioid receptor (Homo sapiens), sequence (P41143 whole entry): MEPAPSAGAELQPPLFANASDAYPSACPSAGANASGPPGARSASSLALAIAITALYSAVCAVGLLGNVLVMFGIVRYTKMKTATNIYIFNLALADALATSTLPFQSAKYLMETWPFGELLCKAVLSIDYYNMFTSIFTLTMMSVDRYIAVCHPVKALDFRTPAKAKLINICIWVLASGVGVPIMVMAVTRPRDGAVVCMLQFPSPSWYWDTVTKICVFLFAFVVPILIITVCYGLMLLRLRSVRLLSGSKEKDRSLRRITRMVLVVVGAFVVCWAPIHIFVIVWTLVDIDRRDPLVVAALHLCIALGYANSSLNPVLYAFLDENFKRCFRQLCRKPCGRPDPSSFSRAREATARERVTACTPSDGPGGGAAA

[5] = system: N2a; assay: Cytotoxicity against mouse Neuro2a cells at 45 uM after 48 hrs by MTT assay; format: functional, cell-based; summary of the method: as §1
[6] = biological target: Delta-type opioid receptor (Homo sapiens) (UniProt P41143); assay: Agonist activity at human delta opioid receptor expressed in CHO cells assessed as inhibition of forskolin-stimulated adenylyl cyclase relative to [D-Pen2,D-Pen5]-enkephalin; format: functional, cell-based
Summary of the method: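 δ-Opioid receptor-expressing CHO cells washed with serum-free F12 Ham's medium, labelled 8 h with 1.2 μCi [3H]adenine. Then 40 min at 37 °C with 50 μM Ro20-1724, peptidase inhibitors (10 μM bestatin, 30 μM captopril, 50 μM L-leucyl-L-leucine), 50 μM forskolin and varied ligand concentrations. [3H]cAMP isolated on cation-exchange resin and alumina, counted with [14C]cAMP recovery correction.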

[7] = system: MDA-MB-435; assay: Cell cycle arrest in human MDA-MB-435 cells assessed as accumulation at G1 phase at 20 uM after 24 hrs by flow cytometry; format: functional
Summary of the method: (§4)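 MDA-MB-435 cells grown in IMEM with 10% FBS and gentamycin. Exposed 24 h to vehicle or sample, harvested and stained with Krishan's reagent. Propidium iodide intensity read by flow cytometry, with quality-control samples each run. Percentage of cells in each cycle phase fitted by manual analysis.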

[8] = system: NCI-H460; assay: Induction of morphological changes in human NCI-H460 cells at 13.5 uM after 6 days; format: functional
[9] = system: A10; assay: Induction of microtubule depolymerization in rat A10 cells at 113 uM after 24 hrs by indirect immunofluorescence technique; format: functional, cell-based
Summary of the method: (§5)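 A-10 cells on glass coverslips in Basal Medium Eagle with 10% FBS, treated 18-24 h. Methanol-fixed, blocked with 10% calf serum, probed with monoclonal β-tubulin antibody then FITC sheep anti-mouse secondary for 1 h. Nuclei stained with 0.1 μg/mL DAPI. Examined by fluorescence microscopy.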

[10] = system: NCI-H460; assay: Induction of morphological changes in human NCI-H460 cells at 13.5 uM after 24 hrs; format: functional, cell-based
[11] = system: A10; assay: Induction of microtubule depolymerization in rat A10 cells at 45 uM after 24 hrs by indirect immunofluorescence technique; format: functional; settings: A10, 24 h; summary of the method: as §5
[12] = system: MDA-MB-435; assay: Cytotoxicity against human MDA-MB-435 cells after 48 hrs by SRB assay; format: functional, cell-based; settings: MDA-MB-435, 48 h; summary of the method: as §3
[13] = system: NCI-H460; assay: Cytotoxicity against human NCI-H460 cells after 48 hrs by MTT assay; format: functional, cell-based; settings: NCI-H460, 48 h; summary of the method: as §1
[14] = system: MDA-MB-435; assay: Cell cycle arrest in human MDA-MB-435 cells assessed as accumulation at S phase at 20 uM after 24 hrs by flow cytometry; format: functional; summary of the method: as §4
[15] = system: A10; assay: Induction of actin microfilament disrupting activity in rat A10 cells at 113 uM after 24 hrs; format: functional, cell-based
Summary of the method: (§6)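 A-10 rat aortic smooth muscle cells on glass coverslips in BME with 10% fetal calf serum, treated 24 h. Fixed in 3% paraformaldehyde, permeabilised with 0.2% Triton X-100, reduced with sodium borohydride. Actin stained 45 min with 100 nM TRITC-phalloidin, DNA with DAPI. Examined by fluorescence microscopy.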

[16] = system: MDA-MB-435; assay: Cell cycle arrest in human MDA-MB-435 cells assessed as accumulation at G2/M phase at 20 uM after 24 hrs by flow cytometry; format: functional; summary of the method: as §4
[17] = system: A10; assay: Induction of actin microfilament disrupting activity in rat A10 cells at 45 uM after 24 hrs; format: functional, cell-based; summary of the method: as §6
[18] = system: A10; assay: Induction of nucleus breakdown into micronuclei in rat A10 cells; format: functional, cell-based; summary of the method: as §5

inhibition [2] [%] | inhibition [4] [%] | Activity [6] | SMILES | Activity [1] | Activity [3] | Activity [5] | Activity [7] [%] | Activity [8] [%] | Activity [9] | Activity [10] | inhibition at 45 µM [11] [%] | IC50 [12] [µM] | IC50 [13] [µM] | Activity [14] [%] | Activity [15] | Activity [16] [%] | Activity [17] | Activity [18]
50 | 50 | inactive | O=c1[nH]cc(-c2ccccc2)c2ccncc12 | inactive | inactive | inactive |  |  |  |  |  |  |  |  |  |  |  | 
 |  |  | Nc1ncc(-c2ccccc2)c2ccncc12 [LOPHOCLADINE B] |  |  | inactive | 19.8 | 80 | Active | Active | 85 | 3.1 | 64.6 | 8 | inactive | 72.2 | inactive | Active
